According to ChEMBL document CHEMBL4765325, “Discovery of dihydropyrrolidones as novel inhibitors against influenza A virus” (Eur J Med Chem, 2020):
Active and inactive are the calls of the source. The calls are words filed in the database; no cut-off is given here.

Key:
[1] = system: Influenza A virus; assay: Antiviral activity against Influenza A virus (A/Puerto Rico/8/34(H1N1)) infected in dog MDCK cells assessed as reduction in virus-induced cytopathogenicity incubated for 48 hrs by microscopic analysis; assay type: functional, organism-based; settings: A/Puerto Rico/8/1934(H1N1)
[2] = system: H3N2 subtype; assay: Antiviral activity against Influenza A virus (A/Aichi/2/1968(H3N2)) infected in dog MDCK cells assessed as reduction in virus-induced cytopathogenicity incubated for 48 hrs by microscopic analysis; assay type: functional, cell-based
[3] = system: Influenza A virus; assay: Antiviral activity against Influenza A virus (A/Fort Monmouth/1/1947(H1N1)) infected in dog MDCK cells assessed as reduction in virus-induced cytopathogenicity incubated for 48 hrs by microscopic analysis; assay type: functional, organism-based
[4] = system: Influenza A virus; assay: Antiviral activity against Influenza A virus 690 (H3) infected in dog MDCK cells assessed as reduction in virus-induced cytopathogenicity incubated for 48 hrs by microscopic analysis; assay type: functional, organism-based
[5] = Selectivity index, ratio of CC50 for dog MDCK cells to IC50 for antiviral activity against Influenza A virus (A/Aichi/2/1968(H3N2)); assay type: toxicity; settings: read-out: Ratio CC50/IC50
How it was run: (§1)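 SI = CC50/IC50, both from MTT read-outs in MDCK cells in triplicate. Cytotoxicity: 2 × 10⁴ cells/well, overnight at 37 °C with 5% CO2, then compound at 1.56–400 µM for 48 h, MTT 4 h, DMSO, A570. Antiviral: cells infected 1 h, washed, then cultured 48 h in DMEM with TPCK and two-fold serial compound dilutions.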

[6] = Selectivity index, ratio of CC50 for dog MDCK cells to IC50 for antiviral activity against Influenza A virus (A/Fort Monmouth/1/1947(H1N1)); assay type: toxicity; settings: read-out: Ratio CC50/IC50; how it was run: as §1
[7] = Selectivity index, ratio of CC50 for dog MDCK cells to IC50 for antiviral activity against Influenza A virus (A/Puerto Rico/8/34(H1N1)); assay type: toxicity; settings: read-out: Ratio CC50/IC50; how it was run: as §1
[8] = Selectivity index, ratio of CC50 for dog MDCK cells to IC50 for antiviral activity against Influenza A virus 690 (H3); assay type: toxicity; settings: read-out: Ratio CC50/IC50; how it was run: as §1
[9] = system: Influenza A virus; assay: Antiviral activity against Influenza A virus (A/Puerto Rico/8/34(H1N1)) infected in dog MDCK cells assessed as reduction in plaque formation incubated for 48 hrs by crystal violet staining based assay; assay type: functional, organism-based; settings: A/Puerto Rico/8/1934(H1N1), dose 5-40 µM
How it was run: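 Plaque reduction assay in PR8-infected MDCK cells across a range of compound doses. Cells were fixed with 4% paraformaldehyde and stained with crystal violet. Inhibition was scored by counting plaques.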

[10] = Cytotoxicity against dog MDCK cells assessed as reduction in cell viability incubated for 48 hrs by MTT assay; assay type: cell-based, Canis lupus familiaris
How it was run: (§2)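 MDCK or A549 cells were seeded at 2 × 10⁴ per well and incubated overnight at 37 °C, 5% CO₂. Compound (1.56 to 400) was added for 48 h, followed by MTT for 4 h at 37 °C and DMSO to dissolve the formazan. Absorbance was read at 570 nm and CC₅₀ calculated.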

[11] = Cytotoxicity against human A549 cells assessed as reduction in cell viability incubated for 48 hrs by MTT assay; assay type: cell-based; how it was run: as §2
[12] = system: Influenza A virus; assay: Antiviral activity against Influenza A virus (A/Puerto Rico/8/34(H1N1)) infected in dog MDCK cells assessed as reduction in viral replication by measuring NP level incubated for 24 hrs by immunofluorescence staining based Ti-Eclipse inverted fluorescence microscopic analysis; assay type: functional, organism-based; settings: A/Puerto Rico/8/1934(H1N1), dose 5-40 µM
How it was run: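 MDCK cells were infected with PR8 at 100TCID₅₀ and treated with varied compound concentrations. At 24 h p.i. they were washed with cold PBS, fixed in 4% paraformaldehyde for 10 min and blocked in 3% BSA for 1 h at room temperature. Staining used anti-NP (1:250) overnight at 4 °C, then a FITC secondary for 1 h, with DAPI nuclear counterstain; cells were imaged by fluorescence microscopy.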

[13] = system: Influenza A virus; assay: Antiviral activity against Influenza A virus (A/Puerto Rico/8/34(H1N1)) infected in dog MDCK cells assessed as reduction in viral replication by measuring NP level incubated for 24 hrs by Western blot analysis; assay type: functional, organism-based; settings: A/Puerto Rico/8/1934(H1N1), dose 5-40 µM
How it was run: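 Two-fold serial compound dilutions were added to PR8-infected MDCK cells after virus adsorption, and cells were harvested at 24 h p.i. Equal lysate protein was run on 10% SDS-PAGE and transferred to PVDF. Blots were probed with anti-NP (1:2000) and β-actin as loading control, then an HRP secondary, with chemiluminescent detection.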

[14] = system: Influenza A virus; assay: Antiviral activity against Influenza A virus (A/Puerto Rico/8/34(H1N1)) infected in human A549 cells assessed as reduction in viral replication by measuring HA mRNA expression at 5 to 40 uM incubated for 24 hrs by qRT-PCR analysis; assay type: functional, organism-based; settings: A/Puerto Rico/8/1934(H1N1), dose 5-40 µM
[15] = system: Influenza A virus; assay: Antiviral activity against Influenza A virus (A/Puerto Rico/8/34(H1N1)) infected in dog MDCK cells assessed as reduction in viral replication by measuring HA mRNA expression measured upto 72 hrs by qRT-PCR analysis; assay type: functional, organism-based; settings: A/Puerto Rico/8/1934(H1N1), time hrs <=72
How it was run: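 Viral HA mRNA was measured by qRT-PCR in IAV-infected MDCK cells treated with serially diluted compound, at 24, 48 and 72 h p.i. Ribavirin served as positive control; data are mean SD.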

[16] = system: Influenza A virus; assay: Antiviral activity against Influenza A virus (A/Puerto Rico/8/34(H1N1)) infected in dog MDCK cells assessed as reduction in viral replication at 40 uM measured upto 10 hrs; assay type: functional, organism-based; settings: A/Puerto Rico/8/1934(H1N1), time hrs <=10
How it was run: (§3)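 Time-of-addition assay with PR8. After unabsorbed virus was removed, cells received compound during the intervals 0–2, 2–5, 5–8, 8–10 or 0–10 h, covering one replication cycle. At 10 h p.i., viral NP protein was read by western blot and viral mRNA by qRT-PCR. Three independent experiments, mean SD.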

[17] = system: Influenza A virus; assay: Antiviral activity against Influenza A virus (A/Puerto Rico/8/34(H1N1)) infected in dog MDCK cells assessed as reduction in viral replication by measuring NP expression at 40 uM measured upto 10 hrs by Western blot analysis; assay type: functional, organism-based; settings: A/Puerto Rico/8/1934(H1N1), time hrs <=10; how it was run: as §3
[18] = system: Influenza A virus; assay: Antiviral activity against Influenza A virus (A/Puerto Rico/8/34(H1N1)) infected in human A549 cells assessed as reduction in viral replication by measuring NP expression at 40 uM measured upto 10 hrs by qRT-PCR analysis; assay type: functional, organism-based; settings: A/Puerto Rico/8/1934(H1N1), time hrs <=10; how it was run: as §3
[19] = system: MDCK; assay: Upregulation of IFN-beta in dog MDCK cells infected with Influenza A virus (A/Puerto Rico/8/34(H1N1)) at 40 uM incubated for 24 hrs by qRT-PCR analysis; assay type: functional, cell-based; settings: Canis lupus familiaris
How it was run: (§4)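 Virus-infected MDCK cells were treated with compound for 24 h. Expression of each gene was then measured by qRT-PCR using gene-specific primers, against an untreated control group.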

[20] = system: MDCK; assay: Upregulation of MxA in dog MDCK cells infected with Influenza A virus (A/Puerto Rico/8/34(H1N1)) at 40 uM incubated for 24 hrs by qRT-PCR analysis; assay type: functional, cell-based; settings: Canis lupus familiaris; how it was run: as §4
[21] = system: MDCK; assay: Downregulation of NOX1 in dog MDCK cells infected with Influenza A virus (A/Puerto Rico/8/34(H1N1)) at 40 uM incubated for 24 hrs by qRT-PCR analysis; assay type: functional, cell-based; settings: Canis lupus familiaris; how it was run: as §4

Molecule CCOC(=O)C1=C(Nc2ccc(C(C)C)cc2)C(=O)N(c2ccc(C(C)C)cc2)C1c1ccccc1 (stereo not given) has an IC50 [1] of over 400 µM.
For CCOC(=O)C1=C(Nc2ccccc2)C(=O)N(c2ccccc2)C1c1ccccc1 (stereo not given), the IC50 [1] was over 400 µM.
In the case of CCOC(=O)C1=C(Nc2ccc(C(F)(F)F)cc2)C(=O)N(c2ccc(C(F)(F)F)cc2)C1c1ccc([N+](=O)[O-])cc1 (stereo not given), the IC50 [1] is reported as over 400 µM.
NC(=O)c1ncn([C@@H]2O[C@H](CO)[C@@H](O)[C@H]2O)n1 [RIBAVIRIN] showed an IC50 [1] of 2.84 µM.
Work on CCOC(=O)C1=C(Nc2ccc(OC)cc2)C(=O)N(c2ccc(OC)cc2)C1c1ccccc1 (stereo not given) yielded an IC50 [1] of over 400 µM.
In the case of CCOC(=O)C1=C(Nc2ccc(C(F)(F)F)cc2)C(=O)N(c2ccc(C(F)(F)F)cc2)C1c1ccccc1 (stereo not given), the IC50 [1] is reported as 3.11 µM, the IC50 [2] is reported as 5.26 µM and the IC50 [3] is reported as 3.58 µM. For the same molecule, the IC50 [4] was 7.13 µM, the selectivity ratio [5] was over 76 and the selectivity ratio [6] was over 112. The selectivity ratio [7] was over 129, the selectivity ratio [8] was over 56.1 and the Activity [9] was “Dose-dependent effect”. For the same molecule, the CC50 at 48 h [10] was over 400 µM, the CC50 at 48 h [11] was over 400 µM and the Activity [12] was “Dose-dependent effect”. The Activity [13] was “Dose-dependent effect”, the Activity [14] was “Active” and the Activity [15] was “Active”. For the same molecule, the Activity [16] was “Active”, the Activity [17] was “Active” and the Activity [18] was “Active”. The Activity [19] was “Active”, the Activity [20] was “Active” and the Activity [21] was “Active”.
With CCOC(=O)C1=C(Nc2ccc(C(F)(F)F)cc2)C(=O)N(c2ccc(C(F)(F)F)cc2)C1c1cccc([N+](=O)[O-])c1 (stereo not given) the IC50 [1] was over 400 µM.
CCOC(=O)C1=C(Nc2cccc(C(F)(F)F)c2)C(=O)N(c2cccc(C(F)(F)F)c2)C1c1ccccc1 (stereo not given) gave an IC50 [1] of 30.9 µM.
Molecule CCOC(=O)C1=C(Nc2ccc(C(F)(F)F)cc2)C(=O)N(c2ccc(C(F)(F)F)cc2)C1c1ccc(C#N)cc1 (stereo not given) has an IC50 [1] of over 400 µM.
Work on COC(=O)C1=C(Nc2ccc(C(F)(F)F)cc2)C(=O)N(c2ccc(C(F)(F)F)cc2)C1c1ccccc1 (stereo not given) yielded an IC50 [1] of 11.9 µM.
With COC(=O)C1=C(Nc2cccc(C(F)(F)F)c2)C(=O)N(c2cccc(C(F)(F)F)c2)C1c1ccccc1 (stereo not given) the IC50 [1] was 16.1 µM.
Molecule CCOC(=O)C1=C(Nc2ccc(C(F)(F)F)cc2)C(=O)N(c2ccc(C(F)(F)F)cc2)C1c1ccc(Br)s1 (stereo not given) has an IC50 [1] of over 400 µM.
Work on CCOC(=O)C1=C(Nc2ccc(C(F)(F)F)cc2)C(=O)N(c2ccc(C(F)(F)F)cc2)C1c1ccc(C(F)(F)F)cc1 (stereo not given) yielded an IC50 [1] of 67.2 µM.
CCOC(=O)C1=C(Nc2ccc(Br)cc2)C(=O)N(c2ccc(Br)cc2)C1c1ccccc1 (stereo not given) showed an IC50 [1] of over 400 µM.
In the case of CCOC(=O)C1=C(Nc2ccc(C(F)(F)F)cc2)C(=O)N(c2ccc(C(F)(F)F)cc2)C1c1ccc(F)cc1 (stereo not given), the IC50 [1] is reported as 7.63 µM.
For CCOC(=O)C1=C(Nc2ccc(C(F)(F)F)cc2)C(=O)N(c2ccc(C(F)(F)F)cc2)C1c1ccc(OC(F)(F)F)cc1 (stereo not given), the IC50 [1] was 128 µM.
Work on CCOC(=O)C1=C(Nc2ccc(C(C)(C)C)cc2)C(=O)N(c2ccc(C(C)(C)C)cc2)C1c1ccccc1 (stereo not given) yielded an IC50 [1] of over 400 µM.
Molecule CCOC(=O)C1=C(Nc2ccc(C(F)(F)F)cc2)C(=O)N(c2ccc(C(F)(F)F)cc2)C1c1ccc(C(C)(C)C)cc1 (stereo not given) has an IC50 [1] of over 400 µM.
In the case of CCOC(=O)C1=C(Nc2ccc(C(F)(F)F)cc2)C(=O)N(c2ccc(C(F)(F)F)cc2)C1c1ccc(C)cc1 (stereo not given), the IC50 [1] is reported as 68.5 µM.
For CCOC(=O)C1=C(Nc2cccc(Cl)c2)C(=O)N(c2cccc(Cl)c2)C1c1ccccc1 (stereo not given), the IC50 [1] was 6.91 µM.
Molecule CCOC(=O)C1=C(Nc2ccc(C(F)(F)F)cc2)C(=O)N(c2ccc(C(F)(F)F)cc2)C1 has an IC50 [1] of 222 µM.
Work on CCOC(=O)C1=C(Nc2ccc(C(F)(F)F)cc2)C(=O)N(c2ccc(C(F)(F)F)cc2)C1c1ccc(Cl)cc1 (stereo not given) yielded an IC50 [1] of over 400 µM.
CCOC(=O)C1=C(Nc2ccc(C)cc2)C(=O)N(c2ccc(C)cc2)C1c1ccccc1 (stereo not given) gave an IC50 [1] of 19 µM.
With CCOC(=O)C1=C(Nc2ccc(C(F)(F)F)cc2)C(=O)N(c2ccc(C(F)(F)F)cc2)C1c1cccc(OC)c1 (stereo not given) the IC50 [1] was 9.23 µM.
CCOC(=O)C1=C(NC2CCCCC2)C(=O)N(C2CCCCC2)C1c1ccccc1 (stereo not given) gave an IC50 [1] of over 400 µM.
With CCOC(=O)C1=C(Nc2ccc(Cl)cc2)C(=O)N(c2ccc(Cl)cc2)C1c1ccccc1 (stereo not given) the IC50 [1] was over 400 µM.
In the case of CCOC(=O)C1=C(Nc2ccc(C(F)(F)F)cc2)C(=O)N(c2ccc(C(F)(F)F)cc2)C1c1ccc(Br)cc1 (stereo not given), the IC50 [1] is reported as over 400 µM.
For CCOC(=O)C1=C(Nc2ccc(C(F)(F)F)cc2)C(=O)N(c2ccc(C(F)(F)F)cc2)C1c1cccc(C(F)(F)F)c1 (stereo not given), the IC50 [1] was 11.8 µM.
CCOC(=O)C1=C(Nc2ccc(C(F)(F)F)cc2)C(=O)N(c2ccc(C(F)(F)F)cc2)C1c1cccc2ccccc12 (stereo not given) gave an IC50 [1] of 11.8 µM.
CCOC(=O)C1=C(Nc2ccc(Oc3ccccc3)cc2)C(=O)N(c2ccc(Oc3ccccc3)cc2)C1c1ccccc1 (stereo not given) gave an IC50 [1] of over 400 µM.
